MC4R antag cAMP – MC4R antagonists of cAMP signaling, primary screen, cell-based, TR-FRET, antagonist arm of biased-ligand search | 0.48% of 360,000 active | MC4R-expressing cells, MTII-stimulated cAMP, LANCE TR-FRET | inhibition, % at 6.5 µM | Melanocortin receptor 4 (Homo sapiens), P32245 | AID 540295, 2011;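 active = inhibition above its plate's cutoff, the mean of tested wells on that plate plus 3 SD, cut at about 29% in these data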;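 note: 0% = Melanotan II alone and 100% = Melanotan II plus saturating MCL0020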
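Assay system: U2OS-MC4R stable cell line; Also added: Melanotan II; Technique: Eu-cAMP/anti-cAMP TR-FRET, emission 671 nm; Times: 30-min compound, 1-h challenge, 1-h detection, room temperature.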
TLR4 MyD88 comp – inhibitors of TLR4-MyD88 association in cells, primary screen, cell-based, HeLa CL3-4, BLA complementation, FRET ratio. Toll-like receptor 4 (Homo sapiens) + Myeloid differentiation primary response protein …. HeLa CL3-4 TLR4/MyD88 BLA complementation. inhibition, % at 8.4 µM. 0.18% of 200,000 active. AID 861, 2007; in the data active = inhibition above about 25%;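 note: 0% = vehicle and 100% = reference inhibitor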
MC4R ag barr – MC4R agonists recruiting beta-arrestin, primary screen, cell-based, luminescence, agonist arm of biased-ligand search; Melanocortin receptor 4 (Homo sapiens), P32245; U2OS MC4R beta-arrestin complementation; percent of melanotan II response, DMSO zero; activation, % at 8.9 µM; 0.98% of 360,000 active; AID 540308, 2011;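 active = activation above a per-plate cutoff, the mean activation of sample wells on that plate plus 3 SD, cut at about 8% in these data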
NTR1 ag – agonists of human NTR1, primary screen, imaging, U2OS cells, beta-arrestin-GFP, high content; AID 493036, 2011; activation, % at 20 µM; 0.17% of 330,000 active; NTR1-U2OS beta-arrestin-GFP spot imaging, agonist mode; Neurotensin receptor type 1 (Homo sapiens), P30989;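 active = activation at or above 40% of the spot to cytoplasm intensity ratio, with at least 20 cells analyzed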;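 note: 0% = DMSO without peptide and 100% = 100 nM NTR1 peptide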
NOD2 RIPK2 PPI – NOD2-RIPK2 binding disruptors in cells, primary screen, fluorescence, CHO cells, BLA complementation; AID 624267, 2012; CCF4 ratio; 0.38% of 360,000 active; Receptor-interacting serine/threonine-protein kinase 2 (Homo sapiens), O43353; inhibition, % at 4.98 µM; in the data active = inhibition above about 21%;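 note: 0% = vehicle only and 100% = reference blocker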
TLR9-MyD88 inh – inhibitors of TLR9-MyD88 association in cells, primary screen, cell-based, CHO, BLA complementation, fluorescence; Toll-like receptor 9 (Homo sapiens) + Myeloid differentiation primary response protein …; inhibition, % at 4.98 µM; CCF4 FRET ratio; 0.21% of 340,000 active;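 active = inhibition above the mean over all tested compounds plus 3 SD, cut at about 21% in these data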;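 note: 0% = DMSO only wells and 100% = clavulanate BLA inhibitor control wells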
TLR9-MyD88 conf – TLR9-MyD88 association inhibitors, retest, confirmation, cell-based, CHO, BLA complementation, fluorescence, triplicate; 51% of 680 active; shares compounds with TLR9-MyD88 inh; AID 540250, 2011; CCF4 FRET ratio; inhibition, % at 4.98 µM;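 active = mean inhibition across three repeats above about 21% taken from the earlier screen, limit read from the data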;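 note: blue over green emission ratio reports constitutive TLR9 MyD88 association via BLA complementation; 0% = DMSO vehicle wells and 100% = clavulanate BLA inhibitor wells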
BLA counter-1 – beta-lactamase reporter inhibitors in CHO cells, artefact control for TLR9-MyD88 binding inhibitor project, cell-based, fluorescence | shares compounds with TLR9-MyD88 inh | CHO-BLA cells, CCF4 FRET ratio, BLA reporter | inhibition, % at 4.98 µM | 7% of 680 active;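 active = mean inhibition above a 50% cutoff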;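 note: counterscreen of TLR9-MyD88 hits on CMV-driven BLA in CHO-K1 cells; 0% = DMSO alone and 100% = clavulanate blocking BLA; higher means less blue over green ratio so more BLA blockade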
TLR9 CHO tox – CHO cell viability loss – luminescence, single concentration, cytotoxicity control for TLR9-MyD88 binding inhibitor project. shares compounds with TLR9-MyD88 inh. TLR9-MyD88 CHO cells cytotoxicity. inhibition, % at 4.98 µM. 39% of 680 active. AID 588336, 2011; in the data active = inhibition above about 11%
cAMP nonselect – nonselective cAMP signaling inhibitors, parental cells, counter-screen for MC4R biased antagonist project, cell-based, TR-FRET, U2OS, forskolin, triplicate. 26% of 1,600 active. inhibition, % at 6.5 µM. LANCE TR-FRET. shares compounds with MC4R antag cAMP;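 active = mean inhibition over triplicates above the low-control well mean plus 3 SD, set per campaign, cut at about 13% in these data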;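 note: signal is single emission at 671 nm which falls as cellular cAMP rises; 0% = forskolin-stimulated wells and 100% = buffer without forskolin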
MC4R cAMP antag – MC4R cAMP antagonists, retest, confirmation, cell-based, TR-FRET; shares compounds with MC4R antag cAMP; MC4R-expressing cells, MTII-stimulated cAMP; inhibition, % at 6.5 µM; 27% of 1,600 active; in the data active = inhibition above about 29%;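 note: 0% = agonist stimulated wells alone and 100% = agonist stimulated wells plus saturating reference antagonist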
NOD2-RIPK2 conf – NOD2-RIPK2 binding disruptors, retest, confirmation, fluorescence, CHO cells, BLA complementation, triplicate | shares compounds with NOD2 RIPK2 PPI | CCF4 FRET | inhibition, % at 4.98 µM | 70% of 1,200 active;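 active = mean inhibition across replicates above a set limit taken from the earlier primary screen, cut at about 21% in these data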;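 note: 0% = DMSO-only wells and the high end = clavulanate BLA-blocked wells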
BLA counter-2 – NOD2-RIPK2 counterscreen BLA reporter activity. 57% of 1,200 active. CHO BLA reporter, CCF4 FRET ratio. AID 624371. shares compounds with NOD2 RIPK2 PPI. inhibition, % at 4.98 µM;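 active = mean inhibition above the low-control mean inhibition plus three low-control SD, cut at about 11% in these data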;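 note: 0% = DMSO only wells and 100% = clavulanate high control wells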
* marks the source's active call; other numbers are inactive results; . = no result shown. This is a sample that favours compounds with a hit; in the whole collection about 1.9% have one here.

SMILES | MC4R antag cAMP | TLR4 MyD88 comp | MC4R ag barr | NTR1 ag | NOD2 RIPK2 PPI | TLR9-MyD88 inh | cAMP nonselect | MC4R cAMP antag | others
CCN(CC)c1ccc(C(=C2C=CC(=[N+](CC)CC)C=C2)c2ccccc2)cc1 | 64.4* | . | -3.4 | . | 41.0* | 52.6* | 34.1* | 67.2* | TLR9-MyD88 conf=83.0*;BLA counter-1=18.2;TLR9 CHO tox=100.8*;NOD2-RIPK2 conf=32.3*;BLA counter-2=22.0*
Cc1ccc2c(C)c(C(=O)Nc3ccc(S(N)(=O)=O)cc3)oc2c1C | 3.9 | -16.1 | 4.1 | 0.6 | 0.9 | -2.8 | . | .
O=C(c1ccccc1)c1cccc2ccccc12 | 2.3 | . | 5.0 | . | -3.7 | 5.6 | . | .
Cc1ccc(CN(C)C(=O)COC(=O)CSc2ccc([N+](=O)[O-])cc2)cc1 | 8.5 | . | 1.0 | -0.4 | 5.6 | 5.6 | . | .
COc1ccccc1OCc1ccc(C(=O)N/N=C/c2ccco2)cc1 | -6.1 | -3.8 | -1.5 | -0.6 | -13.5 | -1.4 | . | .
COc1ccc(C)cc1NS(=O)(=O)c1ccc(Cl)nc1 | 0.9 | . | -0.1 | -0.3 | -7.3 | -7.6 | . | .
CCOc1cc(N2CCOCC2)c(OCC)cc1NCC(=O)N1CCN(Cc2ccccc2)CC1 | 29.4* | . | 0.4 | 1.5 | -7.8 | -3.3 | 1.2 | 1.1
COc1ccc(CCCNC(=O)C2(C)Cc3c(-c4ccc(NC(C)=O)cc4)ccnc3O2)cc1 (stereo not drawn) | 34.0* | . | 1.9 | . | -8.9 | . | 3.2 | 2.9
COc1ccc([C@@H]2CC(=O)[C@@H]3CN(S(=O)(=O)c4ccc(C)cc4)[C@H](c4cccc(Cl)c4)C[C@@H]3N2S(=O)(=O)c2ccccc2)cc1 | . | . | . | . | -3.5 | . | . | .
Cc1ccc(C(=O)N/C(=C/c2ccc(-c3ccc([N+](=O)[O-])cc3)o2)C(=O)NCCCN(C)C)cc1 | -16.0 | . | 0.1 | -1.1 | 47.6* | 41.4* | . | . | TLR9-MyD88 conf=33.2*;BLA counter-1=28.1;TLR9 CHO tox=5.5;NOD2-RIPK2 conf=56.9*;BLA counter-2=54.6*
COCCNC(=O)CSc1nc2cc(OC)c(OC)cc2c(=O)n1CCC1=CCCCC1 | 0.2 | 2.5 | -0.7 | . | -7.5 | 9.7 | . | .
CC(=O)Nc1sc2c(c1C(c1ccc(Cl)cc1)N1CCOCC1)CCCC2 (stereo not drawn) | 17.6 | -0.3 | -0.3 | 9.7 | 8.5 | -1.6 | . | .
